Our source for the viability values is PubChem BioAssay.

Unmarked numbers belong to inactive results.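 Rule for the calls: active = viability at or below 30% in both replicate assays; inconclusive = viability at or below 30% in just one of the two assays; inactive = the rest.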

The nature of this assay: HUVEC growth inhibition – cell-based, human, primary screen (AID 575).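 Note: 100% = median of untreated cell wells with 0.1% DMSO on each plate.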 Conditions: HUVEC proliferation, CellTiter-Glo luminescence, 72 h; at 10 µM; stronger effect = lower value. A digest of the protocol:
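Timing: 72 h treatment at 37 °C; material: HUVEC primary cells; technique: CellTiter-Glo luminescence measuring cellular ATP; controls: vehicle and MePR control wells; measure: percent of median DMSO-control luminescence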
In general terms: In ATP-based viability assays light output follows the ATP content of the culture.
As for `CC1Cc2nc(SCC(=O)Nc3ccc(F)cc3F)n(C)c(=O)c2S1` (stereo not given), the viability (as a rule, a read-out of living cells in per cent, often relative to untreated cells) is 102%.
With `COC(=O)CCn1nnc(-c2cccs2)n1`, the viability was 101%.
With `CCN(C#N)c1nc(NC(C)C)nc(NC(C)C)n1`, the viability was 97.6%.
`COc1ccccc1C(=O)Nc1ccc(S(=O)(=O)N2CCCC2)cc1`: the viability is 81.9%.
For the molecule `COC(=O)c1[nH]c2ccccc2c1NC(=O)CN1CCC(C(N)=O)(N2CCCCC2)CC1`, the viability is 101%.
Then `CC(O)c1c(OCc2ccccc2)ncnc1OCc1ccccc1` (stereo not given), with 59.5%; and `Cc1c(C(=O)OC(C)C)[nH]c2c1C(=O)CCC2`, with 102%; and `CC(C)CNC(=O)C1C2C=CC(C2)C1C(=O)O` (stereo not given), with 108%.
As for `COc1cccc(Cn2c(Oc3ccccc3)nc3c2c(=O)n(C)c(=O)n3C)c1`, the viability was 72.7%.
As to `CC(C)(C)NC(=O)Cn1nnc(-c2cccs2)n1`, the viability is 101%.
On to `COc1cc(CN2CCN(C(=O)CC(C)C)CC2)cc(OC)c1O`, for which the viability was 103%.
Take `CCn1c(C)nc2cc(C(=O)OCCC(F)(F)F)ccc21`: the viability is 108%.
On to `CCn1c(CC(=O)Nc2cccc(OC)c2)nnc1SCC(=O)Nc1nccs1`, for which the viability was 94.5%.
Then `CCOc1cc(NC(=O)c2ccco2)c(OCC)cc1NC(=O)CCC(=O)NCc1cccnc1`, with 88.1%; and `CCN(CC)c1ccc(CNc2ccc(Br)cn2)cc1`, with 106%.
Regarding `CCOc1ccccc1C(=O)NCCC(=O)O`, the viability is 111%.
As for `Cc1ccc(-c2csc3nnc(SCC(=O)NCc4ccco4)n23)cc1`, the viability was 85.6%.
In the case of `C=CCSc1nnc(-c2ccccc2NC(C)=O)c(=O)[nH]1`, the viability was 105%.
In the case of `CNC(=O)CSc1nnc(-c2cccc(S(=O)(=O)N3CCOCC3)c2)n1-c1ccc(F)cc1`, the viability was 99.9%.
As for `O=C(NCc1ccccc1)C1CCN(S(=O)(=O)N2CCCCCC2)CC1`, the viability is 109%.
Regarding `CC(C(=O)N1CCc2ccccc21)N1CCc2ccccc2C1` (stereo not given), the viability was 93.7%.
On to `CCCNC(=O)c1ccccc1C(=O)NCCC`, for which the viability was 103%.
As to `CCCC(C)c1nnc(NC(=O)C2CCCO2)s1` (stereo not given), the viability is 95.8%.
As to `CCN(CC)S(=O)(=O)c1cccc2c(N(C)C)cccc12`, the viability is 107%.
As for `O=C1CC(C2CCCO2)C(=O)N1Cc1ccccc1` (stereo not given), the viability was 90.2%.
With `O=c1[nH]c(SCc2cc(=O)n3ccccc3n2)nc2c1CCC2` the figure was 74.7%.
For the molecule `COC(=O)c1cc2oc(C)cc2n1CC(=O)N(C)c1ccccc1`, the viability is 83.2%.
Consider `Cc1cc(NC(=O)Cn2cnc3c2c(=O)n(C)c(=O)n3C)n(-c2ccccc2)n1`, for which the viability was 117%.
In the case of `CCc1nnc(NC(=O)c2cc3c(s2)CCCCC3)s1`, the viability was 90.5%.
Then `Cc1ccc(-c2ccc(=O)n(CCC(=O)NCc3ccccn3)n2)cc1`, with 89.3%; and `CCC(=O)N1CCc2cc(S(=O)(=O)CCC(=O)Nc3c(C)n(C)n(-c4ccccc4)c3=O)ccc21`, with 89.8%.
Turning to `CC(=O)N1CCc2cc(S(=O)(=O)NCCC3=CCCCC3)ccc21`, the viability was 64%.
As to `COc1cccc(-n2nc(C(=O)Nc3ccc4c(c3)OCO4)c3ccccc3c2=O)c1`, the viability was 85.1%.
With `COCCCNS(=O)(=O)c1ccc2c(c1)CCN2C(C)=O` the figure was 102%.
Then `Cc1ccc(S(=O)(=O)N2CCC(C(=O)NCCN3CCCCCC3)CC2)cc1`, with 108%.
Take `CCN(CC)c1ccc(-c2nn3c(-c4cccnc4)nnc3s2)cc1`: the viability was 37%.
With `Cc1cccc(-c2c3c(=O)n(C)c(=O)n(C)c3cn2-c2ccc(O)cc2)c1`, the viability was 108%.
As to `CCOC(=O)c1[nH]c2ccc(OC)cc2c1NC(=O)CCN1CCC(C)CC1`, the viability is 94.1%.
As to `CCS(=O)(=O)N1CCCC(C(=O)NCc2ccccc2Cl)C1` (stereo not given), the viability is 99.1%.
On to `Cc1ccc(N2CC(C)Cn3c2nc2c3c(=O)n(CC(=O)OCc3ccccc3)c(=O)n2C)cc1C` (stereo not given), for which the viability is 74.8%.
